From ChEMBL document CHEMBL1629587, “Discovery of a small-molecule inhibitor of {beta}-1,6-glucan synthesis” (2009)
Values after ≈ are worked out from the molar mass of the structure shown. Active and inactive are the calls of the source. The rule behind the calls is not given here. Starred links: 1 amine or outer side, 2 acyl side, 3 side chain; linkers in the order of their positions; H or OH if unused. Positions of bridges follow the written chain, without caps; N, C: chain ends. Non-standard residues stand in square brackets, D forms with d. Residues, ends and D or L forms follow the SMILES beside them. *: point of attachment. Orn(4R-OH,5R-OH) = O=C([C@H](C[C@@H](O)[C@@H](O)N[*:3])N[*:1])[*:2]; hTyr(3S-OH,4S-OH) = N[C@H](C(=O)O)[C@H](O)[C@@H](O)c1ccc(O)cc1; Pro(3S-OH,4S-Me) = C[C@H]1CN[C@H](C(=O)O)[C@H]1O; Palmitoyl = CCCCCCCCCCCCCCCC(=O)*; Hyp = O=C(O)[C@@H]1C[C@@H](O)CN1

Assays:
[1] = tested on: Saccharomyces cerevisiae; assay: Fungicidal activity against Saccharomyces cerevisiae AY-10-R16 mutant after 24 hrs by microdilution method; assay type: functional; conditions: AY-10-R16, 24 h
[2] = tested on: Saccharomyces cerevisiae; assay: Fungicidal activity against Saccharomyces cerevisiae AY-10-R11 mutant after 24 hrs by microdilution method; assay type: functional; conditions: AY-10-R11, 24 h
[3] = tested on: Saccharomyces cerevisiae; assay: Fungicidal activity against Saccharomyces cerevisiae AY-10-R4 mutant after 24 hrs by microdilution method; assay type: functional; conditions: AY-10-R4, 24 h
[4] = tested on: Saccharomyces cerevisiae; assay: Fungicidal activity against Saccharomyces cerevisiae AY-10-R15 mutant after 24 hrs by microdilution method; assay type: functional; conditions: AY-10-R15, 24 h
[5] = tested on: Saccharomyces cerevisiae; assay: […] activity against Saccharomyces cerevisiae AY-10 after 24 hrs by microdilution method; assay type: functional; conditions: AY-10, 24 h
[6] = tested on: Saccharomyces cerevisiae; assay: […] activity against Saccharomyces cerevisiae AY-10 transformed with empty vector pRS416 after 24 hrs by microdilution method; assay type: functional; conditions: AY-10, 24 h
[7] = tested on: Saccharomyces cerevisiae; assay: […] activity against Saccharomyces cerevisiae AY-10 transformed with pRS416-31 carrying KRE6 gene after 24 hrs by microdilution method; assay type: functional; conditions: AY-10, 24 h
[8] = tested on: Saccharomyces cerevisiae; assay: […] activity against Saccharomyces cerevisiae AY-10 transformed with pRS416-13 carrying ADP1 gene after 24 hrs by microdilution method; assay type: functional; conditions: AY-10, 24 h
[9] = tested on: Saccharomyces cerevisiae; assay: Inhibition of beta-1,3-Glucan synthesis in Saccharomyces cerevisiae AY-10 assessed as reduction in [14C]glucose incorporation at 0.039 to 0.625 ug/ml after 1 hr; assay type: functional, organism-based
How it was run: (§1)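 Exponential cells in RPMI 1640 at A595 about 0.6, pulse-labelled with [14C]glucose 2 μCi/ml plus drug at 30°C, sampled at 1 and 3 h. Cell wall fractionated: mannan from 3% NaOH extracts at 80°C by Fehling's reaction; residue digested with Zymolyase 100T (1 mg/ml), insoluble part = chitin; β-1,3-glucan = total glucan minus dialysed β-1,6-glucan. Scintillation counting; % change versus untreated.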

[10] = tested on: Saccharomyces cerevisiae; assay: Inhibition of beta-1,6-Glucan synthesis in Saccharomyces cerevisiae AY-10 assessed as reduction in [14C]glucose incorporation at 0.039 to 0.625 ug/ml after 1 hr; assay type: functional, organism-based; conditions: at 0.039 to 0.625 µg/mL
How it was run: (§2)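 Exponentially growing cells in RPMI 1640 (absorbance ~0.6 at 595 nm) incubated at 30°C with drug plus [14C]glucose at 2 μCi/ml. Cells extracted twice with 3% NaOH at 80°C, then the insoluble material digested overnight at 30°C with Zymolyase 100T (1 mg/ml, pH 7.5). The soluble fraction was dialysed to remove β-1,3-glucan oligosaccharides, and the retained β-1,6-glucan was counted by scintillation. Read-out is percent change in incorporated radioactivity versus the drug-free control.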

[11] = tested on: Saccharomyces cerevisiae; assay: Inhibition of beta-1,6-Glucan synthesis in Saccharomyces cerevisiae AY-10 assessed as reduction in [14C]glucose incorporation at 0.078 to 1.25 ug/ml after 1 hr; assay type: functional, organism-based; conditions: at 0.078 to 1.25 µg/mL; how it was run: as §2
[12] = tested on: Saccharomyces cerevisiae; assay: Inhibition of beta-1,6-Glucan synthesis in Saccharomyces cerevisiae AY-10 assessed as reduction in [14C]glucose incorporation at 0.078 ug/ml after 3 hrs; assay type: functional, organism-based; conditions: at 0.078 µg/mL; how it was run: as §2
[13] = tested on: Saccharomyces cerevisiae; assay: Inhibition of beta-1,6-Glucan synthesis in Saccharomyces cerevisiae AY-10 assessed as reduction in [14C]glucose incorporation at 0.078 to 1.25 ug/ml after 3 hrs; assay type: functional, organism-based; conditions: at 0.078 to 1.25 µg/mL; how it was run: as §2
[14] = tested on: Saccharomyces cerevisiae; assay: Inhibition of beta-1,6-Glucan synthesis in Saccharomyces cerevisiae AY-10 assessed as reduction in [14C]glucose incorporation at 0.078 ug/ml after 1 hr; assay type: functional, organism-based; conditions: at 0.078 µg/mL; how it was run: as §2
[15] = tested on: Saccharomyces cerevisiae; assay: Inhibition of beta-1,6-Glucan synthesis assessed as reduction in [14C]glucose incorporation at 0.025 to 4 ug/ml after 1 hr; conditions: AY-10
[16] = tested on: Nakaseomyces glabratus; assay: Inhibition of beta-1,6-Glucan synthesis in Candida glabrata IFO0622 assessed as reduction in [14C]glucose incorporation at 0.025 to 4 ug/ml after 3 hrs; assay type: functional, organism-based; how it was run: as §2
[17] = tested on: Saccharomyces cerevisiae; assay: Inhibition of beta-1,6-Glucan synthesis in Saccharomyces cerevisiae AY-10 assessed as reduction in [14C]glucose incorporation at 0.039 to 0.625 ug/ml after 3 hrs; assay type: functional, organism-based; conditions: at 0.039 to 0.625 µg/mL; how it was run: as §2
[18] = tested on: Saccharomyces cerevisiae; assay: Inhibition of beta-1,3-Glucan synthesis in Saccharomyces cerevisiae AY-10 assessed as reduction in [14C]glucose incorporation at 0.039 to 0.625 ug/ml after 3 hrs; assay type: functional, organism-based; how it was run: as §1
[19] = tested on: Clavispora lusitaniae; assay: Antifungal activity against Candida lusitaniae ATCC 200951 after 24 hrs by microdilution method; assay type: functional; conditions: ATCC 200951, 24 h
How it was run: (§3)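 CLSI broth microdilution run at 30°C instead of standard temperature; starting inoculum 1 × 10^3 to 3 × 10^3 cells/ml; DMSO under 1% final. Endpoints: MIC-0 = lowest concentration giving an optically clear well; MIC-2 = 50% drop versus drug-free control in absorbance at 570 nm with alamar blue redox indicator, used because treated cells clump.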

[20] = tested on: Candida tropicalis; assay: Antifungal activity against Candida tropicalis TIMM0313 after 24 hrs by microdilution method; assay type: functional; conditions: TIMM0313, 24 h; how it was run: as §3
[21] = tested on: Pichia kudriavzevii; assay: Antifungal activity against Candida krusei TIMM0269 after 24 hrs by microdilution method; assay type: functional; conditions: TIMM0269, 24 h; how it was run: as §3
[22] = tested on: Candida albicans; assay: Antifungal activity against Candida albicans ATCC MYA-573 after 24 hrs by microdilution method; assay type: functional; conditions: ATCC MYA-573, 24 h; how it was run: as §3
[23] = tested on: Kluyveromyces marxianus; assay: Antifungal activity against Candida kefyr ATCC 46764 after 24 hrs by microdilution method; assay type: functional; conditions: ATCC 46764, 24 h; how it was run: as §3
[24] = tested on: Candida albicans; assay: Antifungal activity against Candida albicans ATCC 24433 after 24 hrs by microdilution method; assay type: functional; conditions: ATCC 24433, 24 h; how it was run: as §3
[25] = tested on: Nakaseomyces glabratus; assay: Antifungal activity against Candida glabrata ATCC 200918 after 24 hrs by microdilution method; assay type: functional; conditions: ATCC 200918, 24 h; how it was run: as §3
[26] = tested on: Cryptococcus neoformans; assay: Antifungal activity against Cryptococcus neoformans ATCC 90112 after 24 hrs by microdilution method; assay type: functional; conditions: ATCC 90112, 24 h; how it was run: as §3
[27] = tested on: Aspergillus fumigatus; assay: Antifungal activity against Aspergillus fumigatus ATCC 36607 after 24 hrs by microdilution method; assay type: functional; conditions: ATCC 36607, 24 h; how it was run: as §3
[28] = tested on: Aspergillus flavus; assay: Antifungal activity against Aspergillus flavus ATCC 64025 after 24 hrs by microdilution method; assay type: functional; conditions: ATCC 64025, 24 h; how it was run: as §3
[29] = tested on: Candida tropicalis; assay: Antifungal activity against Candida tropicalis ATCC 200956 after 24 hrs by microdilution method; assay type: functional; conditions: ATCC 200956, 24 h; how it was run: as §3
[30] = tested on: Candida parapsilosis; assay: Antifungal activity against Candida parapsilosis IFO1396 after 24 hrs by microdilution method; assay type: functional; conditions: Lodderomyces parapsilosis, IFO1396, 24 h; how it was run: as §3
[31] = tested on: Aspergillus terreus; assay: Antifungal activity against Aspergillus terreus ATCC 28301 after 24 hrs by microdilution method; assay type: functional; conditions: ATCC 28301, 24 h; how it was run: as §3
[32] = tested on: Trichosporon asahii; assay: Antifungal activity against Trichosporon asahii ATCC 90039 after 24 hrs by microdilution method; assay type: functional; conditions: ATCC 90039, 24 h; how it was run: as §3
[33] = tested on: Saccharomyces cerevisiae; assay: Antifungal activity against Saccharomyces cerevisiae YPH500 after 24 hrs by microdilution method; assay type: functional; conditions: YPH500, 24 h
How it was run: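 CLSI broth microdilution, incubated at 30°C, starting inoculum 1 × 10^3 to 3 × 10^3 cells/ml; drugs from DMSO, final DMSO below 1%. MIC-0 is the lowest concentration giving an optically clear well. MIC-2 is read with alamar blue as a 50% drop in A570 versus the drug-free control; both endpoints were recorded.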

[34] = tested on: Nakaseomyces glabratus; assay: Antifungal activity against Candida glabrata IFO0622 after 24 hrs by microdilution method; assay type: functional; conditions: IFO0622, 24 h; how it was run: as §3

C[C@@H]1[C@H](O)[C@@H](C)/C=C/C=C/C=C/C=C/C=C/C=C/C=C/[C@H](O[C@@H]2O[C@H](C)[C@@H](O)[C@H](N)[C@@H]2O)C[C@@H]2O[C@](O)(C[C@@H](O)C[C@@H](O)[C@H](O)CC[C@@H](O)C[C@@H](O)CC(=O)O[C@H]1C)C[C@H](O)[C@H]2C(=O)O [AMPHOTERICIN B]
MIC [1]: 0.25 µg/mL (≈ 0.271 µM) | MIC [2]: 0.125 µg/mL (≈ 0.135 µM) | MIC [3]: 0.0625 µg/mL (≈ 0.0676 µM) | MIC [4]: 0.25 µg/mL (≈ 0.271 µM) | MIC [5]: 0.25 µg/mL (≈ 0.271 µM) | MIC [6]: 0.25 µg/mL (≈ 0.271 µM) | MIC [7]: 0.25 µg/mL (≈ 0.271 µM) | MIC [8]: 0.125 µg/mL (≈ 0.135 µM)

CCCCCCCCCCCCCCCC(=O)N[C@H]1C[C@@H](O)[C@@H](O)NC(=O)[C@@H]2[C@@H](O)[C@@H](C)CN2C(=O)[C@H]([C@@H](C)O)NC(=O)[C@H]([C@H](O)[C@@H](O)c2ccc(O)cc2)NC(=O)[C@@H]2C[C@@H](O)CN2C(=O)[C@H]([C@@H](C)O)NC1=O [ACULEACIN A] (Palmitoyl-[Orn(4R-OH,5R-OH)]T[Hyp][hTyr(3S-OH,4S-OH)]T[Pro(3S-OH,4S-Me)]; lactam 1-C)
inhibition [9]: Active | inhibition [10]: inactive | MIC [1]: 0.25 µg/mL (≈ 0.241 µM) | inhibition [11]: Active | inhibition [12]: Active | MIC [2]: 0.25 µg/mL (≈ 0.241 µM) | inhibition [13]: Active | MIC [3]: 0.125 µg/mL (≈ 0.121 µM) | inhibition [14]: Active | MIC [4]: 0.5 µg/mL (≈ 0.483 µM) | MIC [5]: 0.5 µg/mL (≈ 0.483 µM) | MIC [6]: 0.5 µg/mL (≈ 0.483 µM) | Activity [15]: Active | Activity [16]: Active | MIC [7]: 0.5 µg/mL (≈ 0.483 µM) | inhibition [17]: inactive | inhibition [18]: Active | MIC [8]: 0.25 µg/mL (≈ 0.241 µM)

Nc1nc(=O)[nH]cc1F [FLUCYTOSINE]
MIC [1]: 2 µg/mL (≈ 15.5 µM) | MIC [2]: 4 µg/mL (≈ 31 µM) | MIC [3]: 2 µg/mL (≈ 15.5 µM) | MIC [4]: 4 µg/mL (≈ 31 µM) | MIC [5]: 2 µg/mL (≈ 15.5 µM) | MIC [6]: 2 µg/mL (≈ 15.5 µM) | MIC [7]: 2 µg/mL (≈ 15.5 µM) | MIC [8]: 4 µg/mL (≈ 31 µM)

OC(Cn1cncn1)(Cn1cncn1)c1ccc(F)cc1F [FLUCONAZOLE]
MIC50 [19]: 0.063 µg/mL (≈ 0.206 µM) | MIC50 [20]: 0.25 µg/mL (≈ 0.816 µM) | MIC50 [21]: > 64 µg/mL | MIC50 [22]: > 64 µg/mL | MIC50 [23]: 0.25 µg/mL (≈ 0.816 µM) | MIC50 [24]: 0.25 µg/mL (≈ 0.816 µM) | MIC50 [25]: 16 µg/mL (≈ 52.2 µM) | MIC50 [26]: 2 µg/mL (≈ 6.53 µM) | MIC50 [27]: > 64 µg/mL | MIC50 [28]: > 64 µg/mL | MIC50 [29]: 16 µg/mL (≈ 52.2 µM) | MIC50 [30]: 1 µg/mL (≈ 3.27 µM) | MIC50 [31]: > 64 µg/mL | MIC50 [32]: 4 µg/mL (≈ 13.1 µM) | MIC50 [33]: 4 µg/mL (≈ 13.1 µM) | MIC50 [34]: 2 µg/mL (≈ 6.53 µM)
